In experiment [1] the target is T1, Excitatory amino acid transporter 3 (Homo sapiens, UniProt P43005).
T1 sequence (P43005 whole entry): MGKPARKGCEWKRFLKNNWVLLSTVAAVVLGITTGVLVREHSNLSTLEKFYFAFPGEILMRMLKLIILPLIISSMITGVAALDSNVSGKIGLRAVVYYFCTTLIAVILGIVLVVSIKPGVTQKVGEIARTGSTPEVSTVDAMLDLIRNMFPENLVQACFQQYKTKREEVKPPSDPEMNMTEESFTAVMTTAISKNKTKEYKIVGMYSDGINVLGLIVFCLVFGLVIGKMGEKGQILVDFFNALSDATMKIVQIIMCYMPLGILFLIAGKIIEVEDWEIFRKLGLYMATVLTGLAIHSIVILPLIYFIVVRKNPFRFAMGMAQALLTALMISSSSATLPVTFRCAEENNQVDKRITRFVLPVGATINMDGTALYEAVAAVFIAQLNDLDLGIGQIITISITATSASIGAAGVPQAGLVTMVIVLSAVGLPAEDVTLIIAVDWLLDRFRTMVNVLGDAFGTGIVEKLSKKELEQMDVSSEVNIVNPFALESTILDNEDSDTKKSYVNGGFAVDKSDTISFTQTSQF
Put plainly: Inhibition of human EAAT3 expressed in HEK293 cells assessed as inhibition of 3[H]-D-Aspartate uptake after 6 mins by scintillation counting method. An outline of the steps:
(§1)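 HEK293 cell lines expressing EAAT1, EAAT2 or EAAT3 were cultured and assayed for [³H]-D-aspartate uptake, following an earlier published protocol. Inhibition is reported as IC50 in μM, with pIC50 ± SEM.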

The target in experiment [2] is Excitatory amino acid transporter 1 (Homo sapiens, UniProt P43003). Kind of experiment: Inhibition of human EAAT1 expressed in HEK293 cells assessed as inhibition of 3[H]-D-Aspartate uptake after 6 mins by scintillation counting method. The method, boiled down:
as §1

In experiment [3] the target is Excitatory amino acid transporter 2 (Homo sapiens, UniProt P43004). Put plainly: Inhibition of human EAAT2 expressed in HEK293 cells assessed as inhibition of 3[H]-D-Aspartate uptake after 6 mins by scintillation counting method. The method, boiled down:
as §1

Excitatory amino acid transporter 1, sequence (P43003 whole entry): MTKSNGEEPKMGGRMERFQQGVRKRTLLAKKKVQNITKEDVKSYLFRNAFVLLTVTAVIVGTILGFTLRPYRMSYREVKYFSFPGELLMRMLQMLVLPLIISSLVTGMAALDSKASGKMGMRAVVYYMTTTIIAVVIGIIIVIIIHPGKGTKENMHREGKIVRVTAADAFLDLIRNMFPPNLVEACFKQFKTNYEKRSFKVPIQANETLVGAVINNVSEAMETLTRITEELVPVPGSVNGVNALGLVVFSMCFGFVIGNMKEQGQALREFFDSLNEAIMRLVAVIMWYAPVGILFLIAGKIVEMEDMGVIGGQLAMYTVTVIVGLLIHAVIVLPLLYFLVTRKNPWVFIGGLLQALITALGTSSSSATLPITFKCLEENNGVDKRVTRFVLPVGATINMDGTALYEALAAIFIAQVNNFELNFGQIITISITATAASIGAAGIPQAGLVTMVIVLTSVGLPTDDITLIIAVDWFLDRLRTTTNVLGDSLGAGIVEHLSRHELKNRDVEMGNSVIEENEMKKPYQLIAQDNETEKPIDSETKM
Excitatory amino acid transporter 2, sequence (P43004 whole entry): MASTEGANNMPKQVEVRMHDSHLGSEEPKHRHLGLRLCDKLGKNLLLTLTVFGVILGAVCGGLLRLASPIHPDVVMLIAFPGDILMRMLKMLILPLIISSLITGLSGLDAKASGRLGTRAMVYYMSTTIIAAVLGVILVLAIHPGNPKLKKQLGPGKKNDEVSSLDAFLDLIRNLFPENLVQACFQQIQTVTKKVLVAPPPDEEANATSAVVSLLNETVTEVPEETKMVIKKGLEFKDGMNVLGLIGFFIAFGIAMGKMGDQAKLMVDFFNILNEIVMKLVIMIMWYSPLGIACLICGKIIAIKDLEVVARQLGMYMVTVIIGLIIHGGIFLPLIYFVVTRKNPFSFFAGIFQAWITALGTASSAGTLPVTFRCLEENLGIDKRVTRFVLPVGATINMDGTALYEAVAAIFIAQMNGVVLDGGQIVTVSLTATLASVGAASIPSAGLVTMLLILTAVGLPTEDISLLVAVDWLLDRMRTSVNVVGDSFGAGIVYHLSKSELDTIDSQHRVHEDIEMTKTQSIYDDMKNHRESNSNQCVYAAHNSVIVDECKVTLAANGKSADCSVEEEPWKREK

For the compound `N#CC1C(=N)OC2=C(C(=O)CN(c3ccccc3)C2)C1c1ccccc1` (configuration not stated), the IC50 in experiment [1], in experiment [2] and in experiment [3] was over 100 µM in each case.

For `CC1(C)C2=C(CC(c3ccccc3)CC2=O)OC(=N)C1C#N` (configuration not stated), the IC50 in experiment [2] was over 300 µM.

For the compound `N#CC1C(=N)OC2=C(C(=O)CN(C(=O)c3ccccc3)C2)C1c1ccccc1` (configuration not stated), the IC50 in experiment [1], in experiment [2] and in experiment [3] was over 100 µM in each case.

A word on the IC50: it is the concentration at which inhibition is half-maximal.

For the origin of these results see BindingDB's records for doi:10.1021/jm300345z (University of Copenhagen, 2012).
